Reference: ChEMBL document CHEMBL4715934, “Discovery of Imidazopyridines as Potent Inhibitors of Indoleamine 2,3-Dioxygenase 1 for Cancer Immunotherapy” (ACS Med Chem Lett, 2021)

Assays:
PXR (NR1I2) = target: T1, PXR (NR1I2) (Homo sapiens, UniProt O75469); assay: Transactivation of PXR (unknown origin) assessed as CYP450 induction relative to rifampicin
T1 sequence (O75469 whole entry): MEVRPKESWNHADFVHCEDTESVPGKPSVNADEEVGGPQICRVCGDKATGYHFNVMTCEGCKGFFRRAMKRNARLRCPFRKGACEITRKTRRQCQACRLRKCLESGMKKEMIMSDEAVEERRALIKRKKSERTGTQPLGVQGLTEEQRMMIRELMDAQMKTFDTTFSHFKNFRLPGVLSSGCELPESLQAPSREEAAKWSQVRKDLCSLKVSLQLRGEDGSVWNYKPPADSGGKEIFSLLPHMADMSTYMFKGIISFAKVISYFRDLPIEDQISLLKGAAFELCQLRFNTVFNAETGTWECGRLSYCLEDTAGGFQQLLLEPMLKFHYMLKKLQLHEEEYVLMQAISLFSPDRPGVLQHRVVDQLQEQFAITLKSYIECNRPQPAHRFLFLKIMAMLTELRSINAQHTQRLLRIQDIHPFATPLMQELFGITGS

[1] = target: T2, Indoleamine 2,3-dioxygenase 1 (Homo sapiens, UniProt P14902); assay: Inhibition of IDO1 in recombinant IFN-gamma induced human HeLa cells incubated for 18 hrs by fluorescence microplate reader assay
How it was run: (§1)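 HeLa (human) or M109 (murine) cells induced with IFNγ to express IDO1, then cellular IDO1 activity measured; values are the average of N = 2 unless noted.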

[2] = target: Indoleamine 2,3-dioxygenase 1 (Mus musculus, UniProt P28776); assay: Inhibition of IDO1 in recombinant IFN-gamma induced mouse M109 cells incubated for 18 hrs by fluorescence microplate reader assay; format: cell-based; how it was run: as §1
[3] = Metabolic stability in human liver microsomes assessed as parent compound remaining at 0.5 uM after 10 mins; format: ADME, Microsome; conditions: read-out: Stabilty
How it was run: (§2)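 Parent compound at 0.5 μM incubated 10 min with 1 mg/mL human, mouse or rat liver microsomes; fraction of parent remaining reported; average of N = 2 unless noted.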

[4] = Metabolic stability in mouse liver microsomes assessed as parent compound remaining at 0.5 uM after 10 mins; format: ADME, Microsome; conditions: read-out: Stabilty; how it was run: as §2
[5] = target: T3, Nuclear receptor subfamily 1 group I member 2 (Homo sapiens, UniProt O75469); assay: Transactivation of PXR (unknown origin) assessed as CYP450 induction
T3 sequence (O75469 whole entry): T1 sequence (O75469 whole entry)

[6] = Metabolic stability in rat liver microsomes assessed as parent compound remaining at 0.5 uM after 10 mins; format: ADME, Microsome; conditions: read-out: Stabilty; how it was run: as §2
[7] = target: T2, Indoleamine 2,3-dioxygenase 1; assay: Inhibition of IDO1 in IFN-gamma/LPS induced human whole blood assessed as tryptophan/kynurenine level measured after 18 hrs by RapidFire mass spectrometry; format: tissue-based

T2 sequence (P14902 whole entry): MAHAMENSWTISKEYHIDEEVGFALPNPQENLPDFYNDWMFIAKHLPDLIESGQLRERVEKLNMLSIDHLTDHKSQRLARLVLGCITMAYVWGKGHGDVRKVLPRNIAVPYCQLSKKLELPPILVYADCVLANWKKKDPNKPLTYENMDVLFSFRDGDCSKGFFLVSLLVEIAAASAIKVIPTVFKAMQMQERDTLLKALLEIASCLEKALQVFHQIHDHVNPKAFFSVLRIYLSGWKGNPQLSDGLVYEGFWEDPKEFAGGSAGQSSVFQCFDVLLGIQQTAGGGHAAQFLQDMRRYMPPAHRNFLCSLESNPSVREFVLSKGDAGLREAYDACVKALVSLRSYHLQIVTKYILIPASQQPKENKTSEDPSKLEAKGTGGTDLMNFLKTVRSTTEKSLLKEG
Sequence of Indoleamine 2,3-dioxygenase 1 (Mus musculus, UniProt P28776) (P28776 whole entry): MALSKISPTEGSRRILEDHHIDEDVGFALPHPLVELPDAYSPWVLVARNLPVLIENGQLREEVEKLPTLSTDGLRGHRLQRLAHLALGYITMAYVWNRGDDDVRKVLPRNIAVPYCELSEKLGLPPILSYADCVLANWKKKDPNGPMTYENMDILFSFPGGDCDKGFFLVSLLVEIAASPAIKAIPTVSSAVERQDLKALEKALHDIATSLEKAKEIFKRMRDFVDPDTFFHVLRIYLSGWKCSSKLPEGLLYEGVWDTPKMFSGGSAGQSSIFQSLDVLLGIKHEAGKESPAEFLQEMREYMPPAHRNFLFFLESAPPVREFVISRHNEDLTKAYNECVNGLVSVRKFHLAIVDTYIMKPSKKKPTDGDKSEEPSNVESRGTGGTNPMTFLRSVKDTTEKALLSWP

- Emax (PXR (NR1I2)): > 50%
- IC50 [1]: 13 nM
- IC50 [2]: 148 nM
- remaining at 10 min, 0.5 µM [3]: 83%
- remaining at 10 min, 0.5 µM [4]: 39%
- EC50 [5]: > 50000 nM
- remaining at 10 min, 0.5 µM [6]: 88%
- IC50 [7]: 459 nM
Compound: CCC(Nc1nnc(-c2ccc(OC)cc2)o1)[C@H]1CC[C@H](Oc2ccnc3ccccc23)CC1 (stereo partly drawn)
